Data on one compound can be found in ChEMBL document CHEMBL1154181 (J Med Chem, 2009).

SMILES strings stand for the structures.

This assay concerns Mus musculus. Nature of the assay: Antinociceptive activity against radiant heat-induced nociception in CD1 mouse assessed as tail withdrawal latency at 1 mg/kg, po measured after 15 to 120 mins postdose by tail flick test in presence of 0.1 to 1 mg/kg, ip alpha-1-adrenergic receptor antagonist prazosin administered 15 mins before compound infusion. Type of assay: functional. A digest of the protocol: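 Male CD-1 mice given prazosin ip (0.1 or 1 mg/kg) 15 min before oral dosing at 1 mg/kg. Tail flick: radiant heat 3–4 cm from the tail tip, cut-off 15 s. Hot plate: 48.5 °C, cut-off 60 s. Baseline is the mean of three readings 15 min apart. Latency followed over time and expressed as %MPE.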

With `C=Cc1c(C)nn(CCCN2CCN(c3ccc(C)cc3)CC2)c(=O)c1N`, the Activity came to 120 min.
